Source: PubChem BioAssay
DNA FID counter: displaces DNA intercalator in HCV helicase counter-screen. DNA fluorescent intercalator displacement, fluorescence. inhibition, % at 7.9 µM. hit rate 0.17% among 290,000. AID 1845; in the data active means inhibition above about 37%;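 further: 0% = vehicle and 100% = reference compound; higher means more ethidium bromide displaced from hairpin DNA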
TMEM16A inh: blocks the mouse calcium-activated chloride channel TMEM16A; HEK293 TMEM16A/YFP iodide influx fluorescence, ionomycin; normalized B-score (activity score, 25-100; higher = stronger inhibition) at 10 µM; hit rate 1.2% among 310,000;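 active means ratio plate-corrected score three or more library SD toward inhibition, starting fluorescence score within five deviations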;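 further: score derived from kinetic fluorescence span divided by baseline fluorescence per well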
SR-BI uptake up: SR-BI HDL lipid transfer activation; CHO ldlA[mSR-BI] cells, DiI-HDL uptake fluorescence, 3 h; 100 = double the neutral-control signal; activation, % at 12.5 µM; hit rate 0.096% among 320,000; AID 504775;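 active means mean replicate activation of at least 60% and every replicate at or above 60%; inconclusive means mean or all-replicate condition met, but not both; inactive means mean below 60% and not all replicates reaching 60%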;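 further: 0% = median plate neutral-control signal and 100% = twice that signal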
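Material – SR-BI-overexpressing, LDLR-lacking CHO cells · Medium – BSA-supplemented, HEPES-buffered Ham's F12, pH 7.4 · Doses – single concentration · Times – compound with DiI-HDL co-incubation, 3 h at 37 °C · Measured by – bottom-read fluorescence, 550/595 nm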
Kir21 block: Kir2.1 (mouse) channel inhibition. P35561. HEK293-Kir2.1, FluxOR thallium flux fluorescence; stronger effect = lower value. B-score at 10 µM. hit rate 0.85% among 310,000;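 active means fluorescence ratio B-score at or below minus 3 SD of library scores, with starting-brightness B-score within 2 SD, cut at about -4.2 in these data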;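 further: channel flux triggered by added potassium and thallium sulfate stimulus; B-score of peak minus minimum fluorescence over baseline after thallium stimulus; more negative B-score means stronger Kir2.1 block with less thallium influx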
Target sequence (P35561 whole entry, looked up): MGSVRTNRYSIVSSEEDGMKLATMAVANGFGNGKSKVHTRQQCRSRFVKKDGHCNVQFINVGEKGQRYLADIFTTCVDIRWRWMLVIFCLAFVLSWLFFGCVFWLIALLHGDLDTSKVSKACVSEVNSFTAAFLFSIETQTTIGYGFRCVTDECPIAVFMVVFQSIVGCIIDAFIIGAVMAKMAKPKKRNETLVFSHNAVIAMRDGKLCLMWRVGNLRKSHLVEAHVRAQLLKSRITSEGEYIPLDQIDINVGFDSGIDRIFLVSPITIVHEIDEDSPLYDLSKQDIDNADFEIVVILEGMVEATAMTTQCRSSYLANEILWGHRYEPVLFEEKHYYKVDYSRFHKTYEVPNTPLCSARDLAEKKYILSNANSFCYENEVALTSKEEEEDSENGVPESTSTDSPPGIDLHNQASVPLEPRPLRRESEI
SR-BI HDL uptake: mouse SR-BI HDL lipid transfer inhibition; AID 488896; ldlA[mSR-BI] CHO cells, DiI-HDL uptake fluorescence, 3 h; hit rate 0.96% among 320,000; inhibition, % at 12.5 µM; Q61009;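 active means mean replicate inhibition of at least 70% and a set share of replicates each scoring 70 or more; inconclusive means meets just one of the two criteria; inactive means fails both criteria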;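 further: 0% = median of neutral control wells and 100% = median of positive control wells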
ANO1 activ: activates or potentiates the mouse TMEM16A chloride channel; HEK293 TMEM16A/YFP-H148Q/I152L, iodide quench fluorescence; stronger effect = lower value; B-score at 10 µM; hit rate 0.3% among 340,000;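 active means fluorescence-ratio B-score plate-corrected deviation score at least 3 library SD below zero, with starting fluorescence score within 5 deviations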;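 further: channel opened by trigger with iodide after compound preincubation; score built on the fluorescence ratio of max minus min over baseline; more negative score means more quench and so TMEM16A activation or potentiation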
The depositor's hits bear a star; i = inactive; u = inconclusive; x = not tested or not shown. Sampled rows, rich in hits. Any-hit rate of the full collection: about 3%.

SMILES	DNA FID counter	TMEM16A inh	SR-BI uptake up	Kir21 block	SR-BI HDL uptake	ANO1 activ
CN1CCN(S(=O)(=O)c2ccc(-c3ccccc3)cc2)CC1	0	i	11	0.89	-11	i
Cc1nn(-c2ccccc2)c2c1C(c1ccc([N+](=O)[O-])cc1)N1C(=N2)C(=O)Nc2ccccc21 (stereo unspecified)	-9	i	-2	-2.8	2	i
Cc1ccc(S(=O)(=O)Nc2ccccc2C=Nc2cccc(C)c2C)cc1	8	i	35	0.72	-35	i
CCOC(=O)C[C@H]1c2ccccc2S(=O)(=O)N1c1ccccc1	x	i	22	-0.14	-22	i
Cn1cccc1C(=O)NC(=O)COC(=O)c1cc([N+](=O)[O-])ccc1Cl	-13	i	-9	0.07	9	i
CC1(C)C(=O)OC(c2c(F)c(F)c(F)c(F)c2F)C2(CCCCC2)C1=O (stereo unspecified)	-1	i	-77	-0.87	77*	i
COc1ccc(C)cc1C1=Nc2ccccc2C1(C)C	-21	i	-8	-5*	8	i
Cc1ccc(S(=O)(=O)NCC(c2ccco2)N2CCc3ccccc3C2)cc1 (stereo unspecified)	x	25*	12	-0.48	-12	i
COc1ccc(OCC(O)Cn2c(Br)nc3c2c(=O)[nH]c(=O)n3C)cc1 (stereo unspecified)	1	i	-9	0.55	9	-28*
Cc1ccnc(NC(=S)NC(=O)c2ccco2)c1	-2	i	64*	-0.28	-64	i
COc1ccc(Nc2cc(Cl)nc(N)n2)cc1	1	i	67*	0.42	-67	i
O=C(NCCCN1CCc2ccccc2C1)Nc1ccc(Cl)cc1	13	i	22	-4.7*	-22	i
COc1ccc(/C=C/C(=O)Nc2ccc(N3CCOCC3)cc2)cc1	-10	i	-22	-0.6	22	i
CCOc1ccccc1NC(=O)CCCNC(=O)Cn1cnc2sc(C)c(C)c2c1=O	-50	i	-72	-1.4	72*	i
O=C(Nc1ccc(Cl)c(S(=O)(=O)N2CCOCC2)c1)c1ccc(OCC2CCCO2)cc1 (stereo unspecified)	-19	100*	-45	-0.51	45	i
COc1ccc(OC)c(C(=O)N(C)C2CCCN(Cc3ccccc3F)C2)c1 (stereo unspecified)	-14	i	38	0.83	-38	i
CCN1C[C@@H]2[C@@H]3C(=O)N(Cc4ccccc4)C(=O)[C@@H]3[C@](C)(C1=O)N2C(=O)c1ccc(C)cc1	x	x	11	x	-11	i
COc1ccccc1CCNC(=O)c1cccc(NC(=O)CC2SC(N3CCCCC3)=NC2=O)c1 (stereo unspecified)	x	x	-80	x	80*	i
Cc1coc2cc3oc(=O)ccc3cc12	-3	i	25	1.5	-25	i
COc1cc(C)ccc1S(=O)(=O)N1CCN(C23CC4CC(CC(C4)C2)C3)CC1	-1	i	-77	-1.5	77*	i
CCOc1cc(N2CCOCC2)c(OCC)cc1NC(=O)c1cc(S(=O)(=O)N2CCOCC2)ccc1C	x	x	-69	x	69	i
O=C(Nc1cccc(S(=O)(=O)N2CCOCC2)c1)c1ccc2ccccc2n1	-18	i	x	0.06	x	i
Cc1ccc(NC(NC(=O)c2cccs2)C(Cl)(Cl)Cl)cc1 (stereo unspecified)	3	i	17	0.02	-17	i
CCC(C)C(=O)N1c2ccccc2C(=C2SC(C(=O)OC)=C(C(=O)OC)S2)C(=S)C1(C)C (stereo unspecified)	-1	i	-89	-0.09	89*	i
CCc1ccc(S(=O)(=O)/N=C2\C=C(Nc3cccc(C(=O)O)c3)C(=O)c3ccccc32)cc1	11	25*	12	0.15	-12	i
SMILES	DNA FID counter	TMEM16A inh	SR-BI uptake up	Kir21 block	SR-BI HDL uptake	ANO1 activ
COc1ccc(CCNC(=O)COC(=O)C23CC4CC(CC(C4)C2)C3)cc1	-30	i	-5	-7.3*	5	i
Clc1cccc(-c2nc(NCCCN3CCOCC3)c3ccccc3n2)c1	37*	i	-22	-0.88	22	i
C/C(=N\NC(=O)c1ccn(C)n1)c1ccc(NC(=O)C2CCCC2)cc1	3	i	-33	1.2	33	i
CN(C(=O)c1cccc(NC(=O)Cc2ccc(NC(=O)C3CCCN(C(=O)C4CC4)C3)cc2)c1)C1CCCC1 (stereo unspecified)	x	x	-62	x	62	x
Cc1ccccc1NC(=O)c1sc2nc3c(c(-c4ccco4)c2c1N)CCCC3	-23	i	-79	-0.5	79*	i
CCOc1ccc(-c2c(C(=O)N/N=C/c3ccc(OC(C)C)cc3)nnn2-c2nonc2N)cc1	-9	i	-77	-0.23	77*	i
O=C(NC(=S)Nc1ccccn1)c1ccco1	-3	i	-6	-1.2	6	i
S=C(Nc1ccc(Cl)cc1)NC1CC2CCC(C1)N2Cc1ccccc1 (stereo unspecified)	23	i	7	-4.7*	-7	i
COc1cc(NC(=O)c2ccco2)c(OC)cc1NC(=O)Nc1ccccc1Cl	3	i	-94	1.9	94*	i
Cc1ccc(S(=O)(=O)N2CCC(C(=O)NNC(=O)c3ccncc3)CC2)cc1	-2	i	11	-0.03	-11	i
N=c1c(C(=O)NCCN2CCOCC2)cc2c(=O)n3ccccc3nc2n1CCCN1CCOCC1	76*	i	-4	-0.76	4	i
C=CCN(C(=O)C1CSC2(C)CCC(=O)N12)c1nc(-c2ccccc2)cs1 (stereo unspecified)	x	i	-11	0.89	11	i
COc1ccc(OCCn2cc(C=O)c3ccccc32)cc1	-13	i	0	1.4	0	i
COc1ccc(-c2nc(NC(C)=O)sc2-c2ccccc2)cc1	-17	i	-68	1.4	68	i
O=C(Nc1cccc(-c2csc(Nc3ccc(Cl)cc3)n2)c1)c1cc([N+](=O)[O-])cc(C(F)(F)F)c1	x	i	-127	-0.11	127*	i
Cc1cc(C)c2oc(=O)cc(CN3CCC(C)CC3)c2c1	-16	i	4	1.8	-4	i
CN(C)c1ncc(S(=O)(=O)c2ccc(Cl)cc2)c(-c2ccc(Cl)cc2Cl)n1	-4	i	28	-0.06	-28	-7.7*
CCOc1cccc(/C=N/NC(=O)c2ccc3c(c2)OCCO3)c1O	-26	i	-87	0.56	87*	i
Cc1cc(C(C#N)c2ccc(Cl)cc2)c(Cl)cc1NC(=O)c1cc(I)cc(I)c1O (stereo unspecified)	x	100*	-20	-0.73	20	i
COc1ccc(-n2nnnc2SCC(=O)NC2CCS(=O)(=O)C2)cc1 (stereo unspecified)	x	x	15	x	-15	i
O=C1Nc2c(Cl)cc(Cl)cc2C1=O	x	x	8	x	-8	i
